# Experimental data as given in ChEMBL document CHEMBL4689842, “EUbOPEN Chemogenomics Library wave 1” (2021).
# Tested on: U2OS
# Assay: Multiplex assay against U2OS
# Type: toxicity, cell-based
# Conditions: human
# Method in brief: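 Cells were classed with CellPathfinder machine-learning gating, first as Hoechst high-intensity objects or normal cells, then (normal cells) as healthy, pyknosed or fragmented nuclei, and finally (pyknosed cells) as mitotic or apoptotic. Staining of live cells at seeding used Hoechst33342, BioTracker Green Microtubule Cytoskeleton Dye, MitoTracker Red and Annexin V Alexa Fluor 680, with imaging on a CQ1 microscope at 37°C and 5% CO2 after compound addition. Tubulin, mitochondrial-mass and membrane-permeability phenotypes are per cents of healthy-nucleus cells.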
# [1] = 12 h, 1 µM, compound concentration 1 uM, replicate 1
# [2] = 12 h, 1 µM, compound concentration 1 uM, replicate 2
# [3] = 12 h, 10 µM, compound concentration 10 uM, replicate 1
# [4] = 12 h, 10 µM, compound concentration 10 uM, replicate 2
# [5] = 24 h, 1 µM, compound concentration 1 uM, replicate 1
# [6] = 24 h, 1 µM, compound concentration 1 uM, replicate 2
# [7] = 24 h, 10 µM, compound concentration 10 uM, replicate 1
# [8] = 24 h, 10 µM, compound concentration 10 uM, replicate 2
# [9] = 48 h, 1 µM, compound concentration 1 uM, replicate 1
# [10] = 48 h, 1 µM, compound concentration 1 uM, replicate 2
# [11] = 48 h, 10 µM, compound concentration 10 uM, replicate 1
# [12] = 48 h, 10 µM, compound concentration 10 uM, replicate 2
structure (smiles),measurement,setting,value
O=c1cc(N2CCOCC2)oc2c(-c3cccc4c3sc3ccccc34)cccc12,Population Apoptotic (%),[1],35%
same,Population Fragmented Nuclei (%),[1],12%
same,Population Healthy Nuclei (%),[1],76%
same,Population Hoechst High Intensity Objects (%),[1],7%
same,Population Membrane Permeable-Phenotype (%),[1],2%
same,Population Mitochondria Different-Phenotype (%),[1],10%
same,Population Mitotic Cells (%),[1],65%
same,Population Normal (%),[1],92%
same,Population Pyknosed Nuclei (%),[1],11%
same,Population Tubulin-Different-Phenotype (%),[1],10%
same,Total Cell Count,[1],120
same,Population Apoptotic (%),[2],100%
same,Population Fragmented Nuclei (%),[2],15%
same,Population Healthy Nuclei (%),[2],77%
same,Population Hoechst High Intensity Objects (%),[2],10%
same,Population Mitochondria Different-Phenotype (%),[2],6%
same,Population Mitotic Cells (%),[2],0%
same,Population Normal (%),[2],90%
same,Population Pyknosed Nuclei (%),[2],6%
same,Population Tubulin-Different-Phenotype (%),[2],14%
same,Total Cell Count,[2],79
same,Population Apoptotic (%),[3],52%
same,Population Fragmented Nuclei (%),[3],20%
same,Population Healthy Nuclei (%),[3],47%
same,Population Hoechst High Intensity Objects (%),[3],4%
same,Population Membrane Permeable-Phenotype (%),[3],24%
same,Population Mitochondria Different-Phenotype (%),[3],73%
same,Population Mitotic Cells (%),[3],47%
same,Population Normal (%),[3],95%
same,Population Pyknosed Nuclei (%),[3],32%
same,Population Tubulin-Different-Phenotype (%),[3],100%
same,Total Cell Count,[3],190
same,Population Apoptotic (%),[4],31%
same,Population Fragmented Nuclei (%),[4],19%
same,Population Healthy Nuclei (%),[4],45%
same,Population Hoechst High Intensity Objects (%),[4],16%
same,Population Membrane Permeable-Phenotype (%),[4],23%
same,Population Mitochondria Different-Phenotype (%),[4],90%
same,Population Mitotic Cells (%),[4],68%
same,Population Normal (%),[4],83%
same,Population Pyknosed Nuclei (%),[4],34%
same,Population Tubulin-Different-Phenotype (%),[4],95%
same,Total Cell Count,[4],70
same,Population Apoptotic (%),[5],25%
same,Population Fragmented Nuclei (%),[5],14%
same,Population Healthy Nuclei (%),[5],74%
same,Population Hoechst High Intensity Objects (%),[5],7%
same,Population Membrane Permeable-Phenotype (%),[5],4%
same,Population Mitochondria Different-Phenotype (%),[5],7%
same,Population Mitotic Cells (%),[5],75%
same,Population Normal (%),[5],92%
same,Population Pyknosed Nuclei (%),[5],10%
same,Population Tubulin-Different-Phenotype (%),[5],7%
same,Total Cell Count,[5],118
same,Population Apoptotic (%),[6],60%
same,Population Fragmented Nuclei (%),[6],11%
same,Population Healthy Nuclei (%),[6],82%
same,Population Hoechst High Intensity Objects (%),[6],6%
same,Population Membrane Permeable-Phenotype (%),[6],9%
same,Population Mitochondria Different-Phenotype (%),[6],9%
same,Population Mitotic Cells (%),[6],40%
same,Population Normal (%),[6],93%
same,Population Pyknosed Nuclei (%),[6],6%
same,Population Tubulin-Different-Phenotype (%),[6],15%
same,Total Cell Count,[6],86
same,Population Apoptotic (%),[7],60%
same,Population Fragmented Nuclei (%),[7],16%
same,Population Healthy Nuclei (%),[7],27%
same,Population Hoechst High Intensity Objects (%),[7],7%
same,Population Membrane Permeable-Phenotype (%),[7],22%
same,Population Mitochondria Different-Phenotype (%),[7],93%
same,Population Mitotic Cells (%),[7],40%
same,Population Normal (%),[7],92%
same,Population Pyknosed Nuclei (%),[7],55%
same,Population Tubulin-Different-Phenotype (%),[7],97%
same,Total Cell Count,[7],242
same,Population Apoptotic (%),[8],66%
same,Population Fragmented Nuclei (%),[8],14%
same,Population Healthy Nuclei (%),[8],21%
same,Population Hoechst High Intensity Objects (%),[8],6%
same,Population Membrane Permeable-Phenotype (%),[8],50%
same,Population Mitochondria Different-Phenotype (%),[8],70%
same,Population Mitotic Cells (%),[8],33%
same,Population Normal (%),[8],94%
same,Population Pyknosed Nuclei (%),[8],63%
same,Population Tubulin-Different-Phenotype (%),[8],70%
same,Total Cell Count,[8],86
same,Population Apoptotic (%),[9],43%
same,Population Fragmented Nuclei (%),[9],7%
same,Population Hoechst High Intensity Objects (%),[9],5%
same,Population Membrane Permeable-Phenotype (%),[9],3%
same,Population Mitochondria Different-Phenotype (%),[9],8%
same,Population Mitotic Cells (%),[9],56%
same,Population Normal (%),[9],94%
same,Population Pyknosed Nuclei (%),[9],18%
same,Population Tubulin-Different-Phenotype (%),[9],9%
same,Total Cell Count,[9],127
same,Population Apoptotic (%),[10],18%
same,Population Fragmented Nuclei (%),[10],16%
same,Population Healthy Nuclei (%),[10],73%
same,Population Hoechst High Intensity Objects (%),[10],4%
same,Population Membrane Permeable-Phenotype (%),[10],12%
same,Population Mitochondria Different-Phenotype (%),[10],12%
same,Population Mitotic Cells (%),[10],81%
same,Population Normal (%),[10],95%
same,Population Pyknosed Nuclei (%),[10],9%
same,Population Tubulin-Different-Phenotype (%),[10],18%
same,Total Cell Count,[10],103
same,Population Apoptotic (%),[11],81%
same,Population Fragmented Nuclei (%),[11],30%
same,Population Healthy Nuclei (%),[11],5%
same,Population Hoechst High Intensity Objects (%),[11],13%
same,Population Membrane Permeable-Phenotype (%),[11],55%
same,Population Mitochondria Different-Phenotype (%),[11],88%
same,Population Mitotic Cells (%),[11],19%
same,Population Normal (%),[11],86%
same,Population Pyknosed Nuclei (%),[11],63%
same,Population Tubulin-Different-Phenotype (%),[11],77%
same,Total Cell Count,[11],305
same,Population Apoptotic (%),[12],80%
same,Population Fragmented Nuclei (%),[12],22%
same,Population Healthy Nuclei (%),[12],25%
same,Population Hoechst High Intensity Objects (%),[12],12%
same,Population Membrane Permeable-Phenotype (%),[12],50%
same,Population Mitochondria Different-Phenotype (%),[12],83%
same,Population Mitotic Cells (%),[12],20%
same,Population Normal (%),[12],87%
same,Population Pyknosed Nuclei (%),[12],52%
same,Population Tubulin-Different-Phenotype (%),[12],58%
same,Total Cell Count,[12],116
